{"source": "ChEMBL document CHEMBL1125593", "about": "“Synthesis and biological evaluation of substituted benzenesulfonamides as novel potent membrane-bound phospholipase A2 inhibitors” (1991)", "key": {"[1]": {"tested_on": "membrane-bound phospholipase A2 (Oryctolagus cuniculus)", "assay": "Tested in vitro for inhibition of phospholipase A2 (PLA2) in rabbit heart membranes."}, "Rattus norvegicus [2]": {"tested_on": "Rattus norvegicus", "assay": "Compound was tested for the % inhibition rate of infarct size (myoglobin depleted area) on iv administration 15 min prior to the ligation at a dose of 0.3 mg/kg.", "assay_type": "functional"}, "Rattus norvegicus [3]": {"tested_on": "Rattus norvegicus", "assay": "Compound was tested for the % inhibition rate of infarct size (myoglobin depleted area) on iv administration 15 min prior to the ligation at a dose of 1.0 mg/kg.", "assay_type": "functional"}, "Rattus norvegicus [4]": {"tested_on": "Rattus norvegicus", "assay": "Compound was tested for the % inhibition rate of infarct size (myoglobin depleted area) on iv administration 15 min prior to the ligation at a dose of 0.1 mg/kg.", "assay_type": "functional"}, "[5]": {"tested_on": "membrane-bound phospholipase A2 (Oryctolagus cuniculus)", "assay": "Compound was tested for the percent inhibition of phospholipase A2 (PLA2) in rabbit heart membranes at a concentration of 100 uM."}, "Rattus norvegicus [6]": {"tested_on": "Rattus norvegicus", "assay": "Compound was tested for the % inhibition rate of infarct size (myoglobin depleted area) on sc administration 15 min prior to the ligation at a dose of 75.0 mg/kg.", "assay_type": "functional", "settings": "route subcutaneous", "procedure,_shortened": "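Sprague-Dawley rats (180–260 g) were anesthetized with diethyl ether and the left main coronary artery was ligated 1–2 mm from its origin for 3 h. Compound was given sc 15 min before ligation, and rats dying within 3 h were excluded. Infarct size was scored as the myoglobin-depleted area by immunohistochemistry and image analysis, with inhibition taken versus untreated animals, mean ± SEM.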"}, "Rattus norvegicus [7]": {"tested_on": "Rattus norvegicus", "assay": "Compound was tested for the % inhibition rate of infarct size (myoglobin depleted area) on iv administration 15 min prior to the ligation at a dose of 1 mg/kg.", "assay_type": "functional"}, "Rattus norvegicus [8]": {"tested_on": "Rattus norvegicus", "assay": "Compound was tested for the % inhibition rate of infarct size (myoglobin depleted area) on iv administration 15 min prior to the ligation at a dose of 10 mg/kg.", "assay_type": "functional"}}, "data": [{"smiles": "CN(C(=O)/C=C/c1ccc(O)c(O)c1)c1ccc(S(=O)(=O)NC2CCCCC2)cc1", "values": [{"measurement": "IC30", "setting": "[1]", "value": 1450, "unit": "nM"}]}, {"smiles": "CN(C(=O)/C=C/c1ccc(S(C)(=O)=O)cc1)c1ccc(S(=O)(=O)N2CCN(Cc3ccccc3)CC2)cc1", "values": [{"measurement": "IC30", "setting": "[1]", "value": 220, "unit": "nM"}]}, {"smiles": "CN(C(=O)/C=C/c1ccc(O)c(O)c1)c1ccc(S(=O)(=O)NC2CCc3ccccc3C2)cc1", "note": "(stereo not drawn)", "values": [{"measurement": "IC30", "setting": "[1]", "value": 5070, "unit": "nM"}]}, {"smiles": "CN(C(=O)/C=C/c1ccc(O)c(O)c1)c1ccc(S(=O)(=O)NC2CCc3ccccc32)cc1", "note": "(stereo not drawn)", "values": [{"measurement": "IC30", "setting": "[1]", "value": 6100, "unit": "nM"}]}, {"smiles": "CN(C(=O)/C=C/c1ccc(-n2ccnc2)cc1)c1ccc(S(=O)(=O)NC2CCCCCC2)cc1", "values": [{"measurement": "IC30", "setting": "[1]", "value": 450, "unit": "nM"}]}, {"smiles": "CN(C(=O)/C=C/c1ccc(O)c(O)c1)c1ccc(S(=O)(=O)NC2Cc3ccccc3C2)cc1", "values": [{"measurement": "IC30", "setting": "[1]", "value": 4640, "unit": "nM"}]}, {"smiles": "CN(C(=O)/C=C/c1ccc(S(C)(=O)=O)cc1)c1ccc(S(=O)(=O)NC2CCN(Cc3ccccc3)CC2)cc1", "values": [{"measurement": "Inhibition rate", "setting": "Rattus norvegicus [2]", "value": 20.9, "unit": "%"}, {"measurement": "Inhibition rate", "setting": "Rattus norvegicus [3]", "value": 22.1, "unit": "%"}, {"measurement": "Inhibition rate", "setting": "Rattus norvegicus [4]", "value": 1.6, "unit": "%"}, {"measurement": "IC30", "setting": "[1]", "value": 28, "unit": "nM"}]}, {"smiles": "CC(C)NS(=O)(=O)c1ccc(N(C)C(=O)/C=C/c2ccc(O)c(O)c2)cc1", "values": [{"measurement": "IC30", "setting": "[1]", "value": 30000, "unit": "nM"}]}, {"smiles": "CN(C(=O)/C=C/c1ccc(O)c(O)c1)c1ccc(S(=O)(=O)NC2CCCCCC2)cc1", "values": [{"measurement": "IC30", "setting": "[1]", "value": 1750, "unit": "nM"}]}, {"smiles": "CN(C(=O)/C=C/c1ccc(S(C)(=O)=O)cc1)c1ccc(S(=O)(=O)NC2CCCCCC2)cc1", "values": [{"measurement": "IC30", "setting": "[1]", "value": 16, "unit": "nM"}]}, {"smiles": "CN(C(=O)/C=C/c1ccc(S(C)(=O)=O)cc1)c1ccc(S(=O)(=O)NCCc2ccccn2)cc1", "values": [{"measurement": "IC30", "setting": "[1]", "value": 210, "unit": "nM"}]}, {"smiles": "CN(C(=O)/C=C/c1ccc(C#N)cc1)c1ccc(S(=O)(=O)NC2CCCCCC2)cc1", "values": [{"measurement": "IC30", "setting": "[1]", "value": 200, "unit": "nM"}]}, {"smiles": "CNS(=O)(=O)c1ccc(N(C)C(=O)/C=C/c2ccc(O)c(O)c2)cc1", "values": [{"measurement": "IC30", "setting": "[1]", "value": 44000, "unit": "nM"}]}, {"smiles": "CN(C(=O)/C=C/c1ccc(S(C)(=O)=O)cc1)c1ccc(S(=O)(=O)NC2CCN(CCc3ccccc3)CC2)cc1", "values": [{"measurement": "Inhibition rate", "setting": "Rattus norvegicus [2]", "value": 18.7, "unit": "%"}, {"measurement": "Inhibition rate", "setting": "Rattus norvegicus [3]", "value": 22.5, "unit": "%"}, {"measurement": "Inhibition rate", "setting": "Rattus norvegicus [4]", "value": 7, "unit": "%"}, {"measurement": "IC30", "setting": "[1]", "value": 9, "unit": "nM"}]}, {"smiles": "Cc1cccc(CCN(C)S(=O)(=O)c2ccc(N(C)C(=O)/C=C/c3ccc(S(C)(=O)=O)cc3)cc2)n1", "values": [{"measurement": "IC30", "setting": "[1]", "value": 65, "unit": "nM"}]}, {"smiles": "COC(=O)c1sccc1NC(=O)/C=C/c1ccc(O)c(O)c1", "values": [{"measurement": "inhibition", "setting": "[5]", "value": 31.6, "unit": "%"}]}, {"smiles": "COc1ccc(CCN(C)CCCC(C#N)(c2ccc(OC)c(OC)c2)C(C)C)cc1OC", "note": "(stereo not drawn)", "values": [{"measurement": "Inhibition rate", "setting": "Rattus norvegicus [2]", "value": 0.1, "unit": "%"}, {"measurement": "Inhibition rate", "setting": "Rattus norvegicus [3]", "value": 19.2, "unit": "%"}, {"measurement": "Inhibition rate", "setting": "Rattus norvegicus [4]", "value": 0.7, "unit": "%"}]}, {"smiles": "CN(C(=O)/C=C/c1ccc(O)c(O)c1)c1ccc(S(N)(=O)=O)cc1", "values": [{"measurement": "IC30", "setting": "[1]", "value": 13300, "unit": "nM"}]}, {"smiles": "CN(C(=O)/C=C/c1ccc(S(C)(=O)=O)cc1)c1ccc(S(=O)(=O)N2CCCN(CCc3ccccc3)CC2)cc1", "values": [{"measurement": "IC30", "setting": "[1]", "value": 25, "unit": "nM"}]}, {"smiles": "CN(C(=O)/C=C/c1ccc(O)cc1)c1ccc(S(=O)(=O)NC2CCCCCC2)cc1", "values": [{"measurement": "IC30", "setting": "[1]", "value": 1240, "unit": "nM"}]}, {"smiles": "CN(C(=O)/C=C/c1ccc([N+](=O)[O-])cc1)c1ccc(S(=O)(=O)NC2CCCCCC2)cc1", "values": [{"measurement": "IC30", "setting": "[1]", "value": 190, "unit": "nM"}]}, {"smiles": "CN(C(=O)/C=C/c1ccc(S(C)(=O)=O)cc1)c1ccc(S(=O)(=O)N2CCCN(Cc3ccccc3)CC2)cc1", "values": [{"measurement": "IC30", "setting": "[1]", "value": 64, "unit": "nM"}]}, {"smiles": "CN(C(=O)/C=C/c1ccc(O)c(F)c1)c1ccc(S(=O)(=O)NC2CCCCCC2)cc1", "values": [{"measurement": "IC30", "setting": "[1]", "value": 5330, "unit": "nM"}]}, {"smiles": "CC(C)CN1CCC(NS(=O)(=O)c2ccc(N(C)C(=O)/C=C/c3ccc(S(C)(=O)=O)cc3)cc2)CC1", "values": [{"measurement": "IC30", "setting": "[1]", "value": 51, "unit": "nM"}]}, {"smiles": "CCN(CC)CCCC(C)Nc1c2ccc(Cl)cc2nc2ccc(OC)cc12", "note": "(stereo not drawn) [QUINACRINE]", "values": [{"measurement": "Inhibition rate", "setting": "Rattus norvegicus [6]", "value": 37.4, "unit": "%"}]}, {"smiles": "NS(=O)(=O)c1ccc(NC(=O)/C=C/c2ccc(O)c(O)c2)cc1", "values": [{"measurement": "IC30", "setting": "[1]", "value": 25000, "unit": "nM"}]}, {"smiles": "CN(C(=O)/C=C/c1ccc(S(C)(=O)=O)cc1)c1ccc(S(=O)(=O)NC2CCCCN(Cc3ccccc3)C2)cc1", "note": "(stereo not drawn)", "values": [{"measurement": "IC30", "setting": "[1]", "value": 25, "unit": "nM"}]}, {"smiles": "CN(C(=O)/C=C/c1ccc(S(C)(=O)=O)cc1)c1ccc(S(=O)(=O)N2CCN(CCc3ccccc3)CC2)cc1", "values": [{"measurement": "IC30", "setting": "[1]", "value": 63, "unit": "nM"}]}, {"smiles": "Cc1cccc(CCNS(=O)(=O)c2ccc(N(C)C(=O)/C=C/c3ccc(S(C)(=O)=O)cc3)cc2)n1", "values": [{"measurement": "Inhibition rate", "setting": "Rattus norvegicus [7]", "value": 5.6, "unit": "%"}, {"measurement": "Inhibition rate", "setting": "Rattus norvegicus [8]", "value": 21.9, "unit": "%"}, {"measurement": "IC30", "setting": "[1]", "value": 66, "unit": "nM"}]}, {"smiles": "CN(C(=O)/C=C/c1ccc(O)c(O)c1)c1ccc(S(=O)(=O)NC2CCCC2)cc1", "values": [{"measurement": "IC30", "setting": "[1]", "value": 5430, "unit": "nM"}]}, {"smiles": "CN1CCC(NS(=O)(=O)c2ccc(N(C)C(=O)/C=C/c3ccc(S(C)(=O)=O)cc3)cc2)CC1", "values": [{"measurement": "IC30", "setting": "[1]", "value": 1000, "unit": "nM"}]}, {"smiles": "CN(C(=O)/C=C/c1ccc(S(C)(=O)=O)cc1)c1ccc(S(=O)(=O)NC2CCCCN(Cc3ccccn3)C2)cc1", "note": "(stereo not drawn)", "values": [{"measurement": "IC30", "setting": "[1]", "value": 49, "unit": "nM"}]}, {"smiles": "CN(C(=O)/C=C/c1ccc(S(C)(=O)=O)cc1)c1ccc(S(=O)(=O)NCc2ccccn2)cc1", "values": [{"measurement": "IC30", "setting": "[1]", "value": 260, "unit": "nM"}]}]}
